Assay results published in ChEMBL document CHEMBL1151747, “Orally bioavailable isothioureas block function of the chemokine receptor CXCR4 in vitro and in vivo” (J Med Chem, 2008).

Columns and labels:
[1] = biological target: T1, C-X-C chemokine receptor type 4 (Homo sapiens, UniProt P61073); test: Displacement of [125I]CXCL12 from CXCR4 in human CEM cells; assay type: cell-based, CCRF-CEM
Outline: (§1)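 Scintillation proximity assay. Membranes come from CEM cells (human CXCR4) or IR983F cells (rat CXCR4), prepared by homogenization in 20 mM HEPES, 1 mM EDTA pH 7.4 and stored at -80 °C. Nonspecific binding is defined with 400 nM unlabeled CXCL12. Incubation is 2 h at room temperature with shaking, then scintillation counting.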

[2] = biological target: T1, C-X-C chemokine receptor type 4; test: Activity at CXCR4 in human CEM cells assessed as inhibition of CXCL12-induced calcium mobilization; assay type: functional, cell-based, CCRF-CEM
Outline: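 CEM cells are loaded with 4 µM Fluo-4 for 1 h at 37 °C, washed, then preincubated with antagonist for 2 h. Wells are run in quadruplicate on FLIPR.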

[3] = biological target: C-X-C chemokine receptor type 4 (Rattus norvegicus, UniProt O08565); test: Displacement of [125I]CXCL12 from CXCR4 in rat IR983F cells; assay type: cell-based; outline: as §1
Chain of C-X-C chemokine receptor type 4 (Rattus norvegicus, UniProt O08565) (O08565 whole entry): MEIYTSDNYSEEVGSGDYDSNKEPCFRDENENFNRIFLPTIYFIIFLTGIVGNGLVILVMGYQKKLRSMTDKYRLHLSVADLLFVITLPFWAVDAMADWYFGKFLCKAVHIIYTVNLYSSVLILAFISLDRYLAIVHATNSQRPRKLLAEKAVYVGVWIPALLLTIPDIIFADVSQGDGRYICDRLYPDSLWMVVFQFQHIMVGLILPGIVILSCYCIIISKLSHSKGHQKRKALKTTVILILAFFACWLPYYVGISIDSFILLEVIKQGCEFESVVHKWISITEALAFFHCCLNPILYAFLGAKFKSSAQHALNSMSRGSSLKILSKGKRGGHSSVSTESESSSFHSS

[4] = biological target: T2, Cytochrome P450 1A2 (Homo sapiens, UniProt P05177); test: Inhibition of CYP1A2; assay type: ADME
T2 sequence (P05177 whole entry): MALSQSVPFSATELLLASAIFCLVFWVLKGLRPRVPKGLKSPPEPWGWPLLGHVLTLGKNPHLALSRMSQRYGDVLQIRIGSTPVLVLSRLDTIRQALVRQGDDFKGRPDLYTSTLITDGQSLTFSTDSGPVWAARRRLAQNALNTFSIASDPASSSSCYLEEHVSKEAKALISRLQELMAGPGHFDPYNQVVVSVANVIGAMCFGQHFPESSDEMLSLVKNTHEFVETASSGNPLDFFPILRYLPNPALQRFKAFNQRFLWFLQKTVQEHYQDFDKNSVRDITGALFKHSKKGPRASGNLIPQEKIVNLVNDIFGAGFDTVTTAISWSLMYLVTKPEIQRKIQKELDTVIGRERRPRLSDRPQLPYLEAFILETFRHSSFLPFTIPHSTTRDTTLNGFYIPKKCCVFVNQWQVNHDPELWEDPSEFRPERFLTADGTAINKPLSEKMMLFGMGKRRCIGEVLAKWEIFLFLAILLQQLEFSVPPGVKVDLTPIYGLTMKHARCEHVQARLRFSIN

[5] = biological target: Cytochrome P450 2C9 (Homo sapiens, UniProt P11712); test: Inhibition of CYP2C9; assay type: ADME
Chain of Cytochrome P450 2C9 (P11712 whole entry): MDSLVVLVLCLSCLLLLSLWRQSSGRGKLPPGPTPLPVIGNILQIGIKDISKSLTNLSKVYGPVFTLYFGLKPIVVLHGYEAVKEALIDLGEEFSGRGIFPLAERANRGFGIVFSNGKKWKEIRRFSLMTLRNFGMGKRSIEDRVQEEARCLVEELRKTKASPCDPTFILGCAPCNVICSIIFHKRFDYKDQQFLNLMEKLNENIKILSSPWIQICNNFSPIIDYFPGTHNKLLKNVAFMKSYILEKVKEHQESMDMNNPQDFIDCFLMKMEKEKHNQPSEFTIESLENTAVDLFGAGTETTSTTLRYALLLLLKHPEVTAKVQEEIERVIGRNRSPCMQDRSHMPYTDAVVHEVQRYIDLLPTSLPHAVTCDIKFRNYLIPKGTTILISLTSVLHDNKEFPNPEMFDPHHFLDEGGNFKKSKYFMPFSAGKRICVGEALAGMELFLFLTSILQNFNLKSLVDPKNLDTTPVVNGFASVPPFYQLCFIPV

[6] = biological target: Cytochrome P450 2C19 (Homo sapiens, UniProt P33261); test: Inhibition of CYP2C19; assay type: ADME
Chain of Cytochrome P450 2C19 (P33261 whole entry): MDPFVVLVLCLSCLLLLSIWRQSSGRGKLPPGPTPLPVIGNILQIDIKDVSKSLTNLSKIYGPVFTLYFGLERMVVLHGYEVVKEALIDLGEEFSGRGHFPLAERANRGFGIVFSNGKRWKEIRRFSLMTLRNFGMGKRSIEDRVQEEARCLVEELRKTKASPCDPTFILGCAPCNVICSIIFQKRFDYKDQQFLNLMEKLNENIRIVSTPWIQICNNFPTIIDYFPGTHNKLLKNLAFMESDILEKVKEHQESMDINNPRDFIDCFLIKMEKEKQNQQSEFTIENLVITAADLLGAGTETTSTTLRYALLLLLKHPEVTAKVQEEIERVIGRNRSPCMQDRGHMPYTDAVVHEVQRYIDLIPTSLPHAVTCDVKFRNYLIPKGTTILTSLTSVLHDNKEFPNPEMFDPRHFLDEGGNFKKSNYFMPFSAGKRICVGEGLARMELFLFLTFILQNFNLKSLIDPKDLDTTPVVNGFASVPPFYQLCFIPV

[7] = biological target: Cytochrome P450 2D6 (Homo sapiens, UniProt P10635); test: Inhibition of CYP2D6; assay type: ADME
Chain of Cytochrome P450 2D6 (P10635 whole entry): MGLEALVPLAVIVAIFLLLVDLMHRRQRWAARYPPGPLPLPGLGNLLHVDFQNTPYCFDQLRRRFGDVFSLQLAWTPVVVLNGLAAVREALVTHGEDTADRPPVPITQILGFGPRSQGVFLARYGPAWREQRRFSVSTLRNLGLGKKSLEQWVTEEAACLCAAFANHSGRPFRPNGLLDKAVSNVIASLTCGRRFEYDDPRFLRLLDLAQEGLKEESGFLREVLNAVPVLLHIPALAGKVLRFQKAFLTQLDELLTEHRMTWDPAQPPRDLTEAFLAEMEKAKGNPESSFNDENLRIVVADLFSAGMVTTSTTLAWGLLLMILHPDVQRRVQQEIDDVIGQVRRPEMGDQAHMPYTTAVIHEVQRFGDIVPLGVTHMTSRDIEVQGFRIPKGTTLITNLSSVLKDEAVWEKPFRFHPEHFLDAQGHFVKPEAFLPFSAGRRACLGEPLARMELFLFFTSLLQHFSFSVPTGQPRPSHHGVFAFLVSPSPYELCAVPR

[8] = biological target: Cytochrome P450 3A4 (Homo sapiens, UniProt P08684); test: Inhibition of CYP3A4; assay type: ADME
Chain of Cytochrome P450 3A4 (P08684 whole entry): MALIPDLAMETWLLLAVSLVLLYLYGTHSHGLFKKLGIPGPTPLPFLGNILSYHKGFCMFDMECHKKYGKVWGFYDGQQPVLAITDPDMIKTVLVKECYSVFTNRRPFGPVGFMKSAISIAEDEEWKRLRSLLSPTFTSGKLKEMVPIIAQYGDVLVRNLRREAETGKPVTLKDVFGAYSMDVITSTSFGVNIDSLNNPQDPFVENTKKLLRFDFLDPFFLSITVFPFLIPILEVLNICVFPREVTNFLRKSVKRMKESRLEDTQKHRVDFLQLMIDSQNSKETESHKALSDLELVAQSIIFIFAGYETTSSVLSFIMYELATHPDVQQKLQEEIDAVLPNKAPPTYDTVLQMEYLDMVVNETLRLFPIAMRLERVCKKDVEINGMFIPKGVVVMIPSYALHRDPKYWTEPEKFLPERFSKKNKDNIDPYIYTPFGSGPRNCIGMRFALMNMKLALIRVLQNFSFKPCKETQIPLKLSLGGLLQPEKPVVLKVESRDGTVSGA

[9] = Dissociation constant, pKa of the compound; assay type: physicochemical
[10] = Partition coefficient, log P of the compound; assay type: physicochemical; details: octanol/water
[11] = Distribution coefficient, log D of the compound; assay type: physicochemical; details: octanol/water
[12] = Intrinsic clearance in human liver microsomes; assay type: ADME, Microsome
Outline: (§2)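 Compound is incubated with human or rat liver microsomes; intrinsic clearance is given in µL min-1 mg-1.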

[13] = Intrinsic clearance in rat liver microsomes; assay type: ADME, Microsome; outline: as §2
[14] = Solubility in pH 1.0 buffer; assay type: physicochemical
[15] = Solubility in pH 6.8 buffer; assay type: physicochemical
[16] = Fraction unbound in human serum; assay type: ADME, cell-free
[17] = Fraction unbound in rat serum; assay type: ADME, cell-free
[18] = Oral bioavailability in Lewis rat at 10 mg/kg; assay type: ADME, organism-based; details: in vivo
[19] = Tmax in Lewis rat at 10 mg/kg, po; assay type: ADME, organism-based; parameters: dose 10 mg/kg, route oral; details: in vivo
[20] = Half life in Lewis rat at 10 mg/kg, po; assay type: ADME, organism-based; parameters: dose 10 mg/kg, route oral; details: in vivo
[21] = tested on: Human immunodeficiency virus 1; test: Antiviral activity against X4-tropic HIV1 3B assessed as inhibition of viral attachment; assay type: functional, organism-based; details: Human immunodeficiency virus 1, 3B

T1 sequence (P61073 whole entry): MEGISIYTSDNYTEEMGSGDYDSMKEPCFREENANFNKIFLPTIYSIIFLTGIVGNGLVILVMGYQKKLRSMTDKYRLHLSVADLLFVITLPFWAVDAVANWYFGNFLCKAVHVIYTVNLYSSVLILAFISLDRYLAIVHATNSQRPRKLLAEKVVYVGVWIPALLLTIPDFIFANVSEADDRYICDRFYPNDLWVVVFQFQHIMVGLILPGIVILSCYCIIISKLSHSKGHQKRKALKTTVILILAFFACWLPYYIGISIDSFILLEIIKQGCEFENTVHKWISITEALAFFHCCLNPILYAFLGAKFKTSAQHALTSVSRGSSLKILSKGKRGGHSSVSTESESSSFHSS

| IC50 [1] | IC50 [2] | IC50 [21] | IC90 [21] | further results | Compound |
| --- | --- | --- | --- | --- | --- |
| 185 nM | 57 nM |  |  |  | C1=C(CS/C(=N\C2CCCCC2)NC2CCCCC2)N2CCCN=C2S1 |
|  |  | 7 nM | 100 nM | IC50 [3]: 11 nM; IC50 [4]: > 10000 nM; IC50 [5]: > 10000 nM; IC50 [6]: 5200 nM; IC50 [7]: 400 nM; IC50 [8]: > 10000 nM; pKa [9]: 8; logP [10]: 4.5; logD [11]: 1.2; microsomal CLint [12]: 149 µL/min/mg; microsomal CLint [13]: 342 µL/min/mg; solubility [14]: > 5000 µg/mL; solubility [15]: > 5000 µg/mL; fraction unbound [16]: 0.2; fraction unbound [17]: 0.46; bioavailability [18]: 32%; Tmax [19]: 0.5 h; half-life [20]: 7.6 h | CC1(C)CN2C(CS/C(=N\C3CCCCC3)NC3CCCCC3)=CSC2=N1 |
| 25 nM | 3.1 nM | 50 nM | 820 nM |  | C1=C(CS/C(=N\C2CCCCCC2)NC2CCCCCC2)N2CCN=C2S1 |
| 1530 nM | 437 nM |  |  |  | CC(C)(C)C1CCC(NC(=NC2CCCCC2)SCC2=CSC3=NCCN23)CC1 (stereo unspecified) |
| 372 nM | 173 nM | 470 nM | > 100000 nM |  | C1=C(CSC(=NC2CCCCC2)NC2CCCC2)N2CCN=C2S1 |
| 27 nM | 5.3 nM |  |  |  | C1=C(CS/C(=N\C2CCCCCCC2)NC2CCCCCCC2)N2CCN=C2S1 |
| 3830 nM | 493 nM |  |  |  | C1=C(CS/C(=N\C2CCCC2)NC2CCCC2)N2CCN=C2S1 |
| > 10000 nM | 9130 nM |  |  |  | C/N=c1/scc(CS/C(=N\C2CCCCC2)NC2CCCCC2)n1C |
|  |  | 3 nM | 50 nM |  | c1cc(CN2CCCNCCNCCCNCC2)ccc1CN1CCCNCCNCCCNCC1 [PLERIXAFOR] |
| 10000 nM | 2220 nM |  |  |  | c1ccc(CNC(=NC2CCCCC2)SCC2CSC3=NCCN32)cc1 (stereo unspecified) |
| 28 nM | 8 nM |  |  |  | C1=C(CS/C(=N\C2CCCCC2)NC2CCCCCCC2)N2CCN=C2S1 |
| > 10000 nM | > 10000 nM |  |  |  | c1ccc(CS/C(=N\C2CCCCC2)NC2CCCCC2)cc1 |
